Test results reported in ChEMBL document CHEMBL1122544, “Azasteroids as inhibitors of rat prostatic 5 alpha-reductase” (J Med Chem, 1984).

Molecular target: T1, 3-oxo-5-alpha-steroid 4-dehydrogenase 1 (Rattus norvegicus) (UniProt P24008)
T1 sequence (whole entry): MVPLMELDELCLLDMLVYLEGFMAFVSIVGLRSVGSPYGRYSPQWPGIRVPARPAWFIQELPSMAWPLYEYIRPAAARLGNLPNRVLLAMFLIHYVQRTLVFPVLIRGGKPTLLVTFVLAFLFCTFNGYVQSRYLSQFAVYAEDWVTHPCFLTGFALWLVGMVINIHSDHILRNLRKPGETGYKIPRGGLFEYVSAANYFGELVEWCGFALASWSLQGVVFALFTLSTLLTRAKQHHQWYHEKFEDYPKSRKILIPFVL
Assay: In vitro inhibitory activity against rat prostatic 5-alpha-reductase (150 ng/tube)
Method in brief: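 Rat prostatic enzyme preparation incubated with radioactive T and excess NADPH in 0.21 mL medium; 150 ng steroid per incubation (approx. 2 μM). Read-out is percent prevention of [³H]T conversion to [³H]DHT vs. control incubation without inhibitor. Duplicate assays, progesterone (150 ng) or a reference azasteroid (25 ng) as positive controls; most values single, separate determinations, approximate.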

Compound	inhibition [%]
CCN(CC)C(=O)[C@H]1CCC2C3CCC4N(C)C(=N)CCC4(C)C3CCC21C (some centres not stated)	22
CCN(CC)C(=O)[C@H]1CCC2C3CCC4N(CCO)C(=O)CCC4(C)C3CCC21C (some centres not stated)	0
CN1C(=O)CCC2(C)C3CCC4(C)C(CC[C@@H]4C(N)=O)C3CCC12 (some centres not stated)	91
CC(C)N(C(=O)[C@H]1CC[C@H]2[C@@H]3CCC4N(C)C(=O)CC[C@]4(C)[C@H]3CC[C@]12C)C(C)C (some centres not stated)	100
CCN(CC)C(=O)[C@H]1CCC2C3CCC4N(C)/C(=N\C)CCC4(C)C3CCC21C (some centres not stated)	49
CCCCCCCCCC[C@H]1CCC2C3CCC4N(C)C(=O)CCC4(C)C3CCC21C (some centres not stated)	7
CC(CCC(=O)O)[C@H]1CC[C@H]2[C@@H]3CCC4N(C)C(=O)CC[C@]4(C)[C@H]3CC[C@]12C (some centres not stated)	88
CCN(CC)C(=O)[C@H]1CCC2C3CCC4N(C)CCCC4(C)C3CCC21C (some centres not stated)	44
CCN(CC)C(=O)[C@H]1CC[C@H]2[C@@H]3CC[C@@H]4N(C)C(=O)CC[C@]4(C)[C@H]3CC[C@]12C	7
CCN(CC)C(=O)[C@H]1CCC2C3CC[C@H]4N(C)C(=O)[C@@H](C)CC4(C)C3CCC21C (some centres not stated)	99
CCN(CC)C(=O)C[C@H]1CC[C@H]2[C@@H]3CCC4N(C)C(=O)CC[C@]4(C)[C@H]3CC[C@]12C (some centres not stated)	97
CCN(CC)C(=O)[C@H]1CC[C@H]2[C@@H]3CC[C@H]4N(C)C(=O)CC[C@]4(C)[C@H]3CC[C@]12C	99
CC(=O)[C@H]1CC[C@H]2[C@@H]3CC[C@H]4CS(=O)(=O)C[C@]4(C)[C@H]3CC[C@]12C (stereo in doubt; 42)	13
CCN(CC)C(=O)/C=C1\CC[C@H]2[C@@H]3CCC4N(C)C(=O)CC[C@]4(C)[C@H]3CC[C@]12C (some centres not stated)	100
CC(=O)[C@H]1CC[C@H]2[C@@H]3CC[C@H]4CS(=O)(=O)C[C@]4(C)[C@H]3CC[C@]12C (stereo in doubt; 44)	13
CN1C(=O)CCC2C3CCC4(C)C(CC[C@@H]4O)C3CCC21 (some centres not stated)	81
CCN(CC)C(=O)[C@H]1CCC2C3CCC4N(C)C(=S)CCC4(C)C3CCC21C (some centres not stated)	50
CN1C(=O)CCC2(C)C3CCC4(C)C(CC[C@@H]4CN)C3CCC12 (some centres not stated)	80
CC12CCNC(=O)C1CCC1C2CCC2(C)C1CC[C@@H]2O (some centres not stated)	0
CCN(CC)C(=O)[C@H]1CC[C@H]2[C@@H]3CC[C@H]4NC(=O)C=C[C@]4(C)[C@H]3CC[C@]12C	74
CN1C(=O)CC[C@@]2(C)C1CC[C@H]1[C@@H]3CC[C@H](C(=O)O)[C@@]3(C)CC[C@@H]12 (some centres not stated)	90

Compound	inhibition [%]
CCN(CC)C(=O)[C@H]1CCC2C3CCC4N(C)C(=O)/C(=C/O)CC4(C)C3CCC21C (some centres not stated)	48
CCN(CC)C(=O)[C@H]1CCC2C3CCC4N(NC)C(=O)CCC4(C)C3CCC21C (some centres not stated)	24
CCN(CC)C(=O)[C@H]1CC[C@H]2[C@@H]3CC[C@@H]4NC(=O)CC[C@]4(C)[C@H]3CC[C@]12C	95
CCN(CC)C(=O)[C@H]1CCC2C3CC[C@H]4N(C)C(=O)[C@H](O)CC4(C)C3CCC21C (some centres not stated)	46
CCN1C(=O)CC[C@@]2(C)C1CC[C@@H]1[C@@H]2CC[C@@]2(C)[C@H]1CC[C@@]21CCCO1 (some centres not stated)	27
CCCCCCCCNC(=O)[C@H]1CCC2C3CCC4N(C)C(=O)CCC4(C)C3CCC21C (some centres not stated)	100
CC(=O)O[C@H]1CCC2C3CC[C@H]4CN(C(C)=O)CCC4(C)C3CCC21C (some centres not stated)	33
CC(O)[C@H]1CC[C@H]2[C@@H]3CCC4N(C)C(=O)CC[C@]4(C)[C@H]3CC[C@]12C (some centres not stated)	100
CN1C(=O)CCC2(C)C3CCC4(C)/C(=C/C(=O)O)CCC4C3CCC12 (configuration not stated)	92
CC(=O)O[C@H]1CCC2C3CC[C@H]4CC(=O)NCCC4(C)C3CCC21C (some centres not stated)	0
CN1C(=O)CC[C@@]2(C)C1CC[C@H]1[C@@H]3CC[C@H](O)[C@@]3(C)CC[C@@H]12 (some centres not stated)	72
CCN(CC)C(=O)[C@H]1CCC2C3CCC4N(C)/C(=N/O)CCC4(C)C3CCC21C (some centres not stated)	77
COC(=O)CCC(C)[C@H]1CC[C@H]2[C@@H]3CCC4N(C)C(=O)CC[C@]4(C)[C@H]3CC[C@]12C (some centres not stated)	84
CC(=O)[C@H]1CC[C@H]2[C@@H]3CC[C@H]4CS(=O)(=O)C[C@]4(C)[C@H]3CC[C@]12C (stereo in doubt; 43)	13
CC(=O)N[C@@H]1CC[C@H]2[C@@H]3CCC4N(C)C(=O)CC[C@]4(C)[C@H]3CC[C@]12C (some centres not stated)	87
CC(=O)O[C@H]1CCC2C3CC[C@H]4NC(=O)CCCC4(C)C3CCC21C (some centres not stated)	94
CCN(CC)C(=O)CCC(C)[C@H]1CC[C@H]2[C@@H]3CCC4N(C)C(=O)CC[C@]4(C)[C@H]3CC[C@]12C (some centres not stated)	100
CC12CCC(=O)NC1CCC1C2CCC2(C)C1CC[C@@H]2O (some centres not stated)	57
CC(CO)[C@H]1CC[C@H]2[C@@H]3CCC4N(C)C(=O)CC[C@]4(C)[C@H]3CC[C@]12C (some centres not stated)	100
C[C@]12CCC(=O)NC1CC[C@@H]1[C@@H]2CC[C@@]2(C)[C@H]1CC[C@@]21CCCO1 (some centres not stated)	68
CC(=O)[C@H]1CCC2C3CCC4NC(=O)CCC4(C)C3CCC21C (some centres not stated)	100

Compound	inhibition [%]
CCN(CC)C(=O)[C@H]1CCC2C3CCC4N(C)C(=O)C(=O)CC4(C)C3CCC21C (some centres not stated)	78
CCNC(=O)[C@H]1CCC2C3CCC4N(C)C(=O)CCC4(C)C3CCC21C (some centres not stated)	83
CCN(CC)C(=O)[C@H]1CC[C@H]2[C@@H]3CC[C@H]4N(C)C(=O)C=C[C@]4(C)[C@H]3CC[C@]12C	63
COC(=O)[C@H]1CCC2C3CCC4N(C)C(=O)CCC4(C)C3CCC21C (some centres not stated)	96
CC(=O)O[C@H]1CCC2C3CC[C@H]4CC(=O)NCC4(C)C3CCC21C (some centres not stated)	35
CCN(CC)C(=O)[C@H]1CCC2C3CCC4N(c5ccccc5)C(=O)CCC4(C)C3CCC21C (some centres not stated)	5
CCN(CC)C(=O)C(C)[C@H]1CC[C@H]2[C@@H]3CCC4N(C)C(=O)CC[C@]4(C)[C@H]3CC[C@]12C (some centres not stated)	83
CC(=O)[C@H]1CCC2C3CCC4N(C)C(=O)CCC4(C)C3CCC21C (some centres not stated)	100
COC(=O)[C@H]1CCC2C3CC[C@H]4CC(=O)OCC4(C)C3CCC21C (some centres not stated)	0
CCOC(=O)C[C@H]1CC[C@H]2[C@@H]3CC[C@H]4N(C)C(=O)CC[C@]4(C)[C@H]3CC[C@]12C	88
CC12COC(=O)C=C1CCC1C2CCC2(C)C1CC[C@]2(C)O (some centres not stated)	8
CN1C(=O)CCC2(C)C1=CCC1C2CCC2(C)C1CC[C@@H]2O (some centres not stated)	36
CCN(CC)C(=O)[C@H]1CCC2C3CCC4N(C)C(=O)CC4(C)C3CCC21C (some centres not stated)	7
CC(=O)N[C@H]1CCC2C3CCC4N(C)C(=O)CCC4(C)C3CCC21C (some centres not stated)	76
CN1C(=O)CC[C@@]2(C)C1CC[C@@H]1[C@@H]2CC[C@@]2(C)[C@H]1CC[C@@]21CCCO1 (some centres not stated)	81
CCN(CC)C(=O)[C@H]1CCC2C3CCC4N(C)C(=O)C5OC5C4(C)C3CCC21C (some centres not stated)	19
CC(=O)O[C@H]1CCC2C3CC[C@H]4CNC(=O)CC4(C)C3CCC21C (some centres not stated)	0
CC(C(=O)O)[C@H]1CC[C@H]2[C@@H]3CCC4N(C)C(=O)CC[C@]4(C)[C@H]3CC[C@]12C (some centres not stated)	96
CC(O)[C@@]1(O)CC[C@H]2[C@@H]3CCC4N(C)C(=O)CC[C@]4(C)[C@H]3CC[C@@]21C (some centres not stated)	100
CC(=O)O[C@H]1CCC2C3CC[C@H]4CNC(=O)CCC4(C)C3CCC21C (some centres not stated)	0
